Experiments:
Jurkat cells [1] = test: LDH release cytotoxicity; type: cell-based, human; settings: 10 μM, 37 °C; for Cytotoxicity by LDH release (in words): 10 min or 60 min
How it was run: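 Jurkat cells exposed to 10 μM lipopeptide at 37 °C for 10 or 60 min, then the plate was centrifuged at 250 × g for 4 min. Released LDH in the supernatant was read using tetrazolium substrate (RT, 30 min, dark) at 490 nm. Controls were spontaneous release, lysis-solution maximum, volume correction and medium background. % cytotoxicity = (experimental − spontaneous)/(maximum − spontaneous) × 100. Triplicate.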

Jurkat cells [2] = test: Cellular uptake of FITC-labelled LPs by flow cytometry; type: cell-based, human; settings: 10 μM, 10 min, 37 °C

Structure (SMILES) | Cytotoxicity by LDH release (in words) (Jurkat cells [1]) | Cytotoxicity (LDH release, % of maximum) (Jurkat cells [1]; 60 min, triplicate, mean ± SD) | Signal intensity relative to C14R11 (C14R11 set as 1) (Jurkat cells [2])
CCCCCCCCCCCC(=O)NCCC(=O)N[C@@H](CCCNC(=N)N)C(=O)N[C@@H](CCCNC(=N)N)C(=O)N[C@@H](CCCNC(=N)N)C(=O)N[C@@H](CCCNC(=N)N)C(=O)N[C@@H](CCCNC(=N)N)C(=O)N[C@@H](CCCNC(=N)N)C(=O)N[C@@H](CCCNC(=N)N)C(=O)N[C@@H](CCCCNC(=S)Nc1ccc2c(c1)C(=O)OC21c2ccc(O)cc2Oc2cc(O)ccc21)C(N)=O [C12R7] | didn’t exhibit any significant toxicity |  | 
CCCCCCCCCCCCCC(=O)NCCC(=O)N[C@@H](CCCNC(=N)N)C(=O)N[C@@H](CCCNC(=N)N)C(=O)N[C@@H](CCCNC(=N)N)C(=O)N[C@@H](CCCNC(=N)N)C(=O)N[C@@H](CCCNC(=N)N)C(=O)N[C@@H](CCCNC(=N)N)C(=O)N[C@@H](CCCNC(=N)N)C(=O)N[C@@H](CCCCNC(=S)Nc1ccc2c(c1)C(=O)OC21c2ccc(O)cc2Oc2cc(O)ccc21)C(N)=O [C14R7] | didn’t exhibit any significant toxicity |  | 
CCCCCCCCCCCCCC(=O)NCCC(=O)N[C@H](CCCNC(=N)N)C(=O)N[C@H](CCCNC(=N)N)C(=O)N[C@H](CCCNC(=N)N)C(=O)N[C@H](CCCNC(=N)N)C(=O)N[C@H](CCCNC(=N)N)C(=O)N[C@H](CCCNC(=N)N)C(=O)N[C@H](CCCNC(=N)N)C(=O)N[C@H](CCCNC(=N)N)C(=O)N[C@H](CCCNC(=N)N)C(=O)N[C@H](CCCNC(=N)N)C(=O)N[C@H](CCCNC(=N)N)C(=O)N[C@@H](CCCCNC(=S)Nc1ccc2c(c1)C(=O)OC21c2ccc(O)cc2Oc2cc(O)ccc21)C(N)=O [C14dR11] |  | 5.97 ± 0.9% | 5 fold
CCCCCCCCCCCCCCCC(=O)NCCC(=O)N[C@@H](CCCNC(=N)N)C(=O)N[C@@H](CCCNC(=N)N)C(=O)N[C@@H](CCCNC(=N)N)C(=O)N[C@@H](CCCNC(=N)N)C(=O)N[C@@H](CCCNC(=N)N)C(=O)N[C@@H](CCCNC(=N)N)C(=O)N[C@@H](CCCNC(=N)N)C(=O)N[C@@H](CCCCNC(=S)Nc1ccc2c(c1)C(=O)OC21c2ccc(O)cc2Oc2cc(O)ccc21)C(N)=O [C16R7] | didn’t exhibit any significant toxicity |  | 

— publication PMC3156442 (Molecular bioSystems, 2010)
